Compound activity as filed in PubChem BioAssay.
Hits are enriched below; roughly 2.9% of the tested compounds scored in any of these assays.
GalR3 antagonist – blocks the human galanin receptor 3; inhibition, % at 3 µM; HEK293 GalR3-CNG cAMP membrane potential fluorescence; galR3 body fused to GalR1 C-terminus; actives 0.44% (n = 360,000); O60755;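 active = inhibition above the screen-wide average plus 3 SD, cut at about 13% in these data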;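 also: forskolin and galanin both at EC90 stimulate the cells; cAMP rise reported by CNG channel membrane potential dye signal; 0% = forskolin plus galanin with DMSO and 100% = forskolin alone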
Target sequence (O60755 1-299 limits assumed): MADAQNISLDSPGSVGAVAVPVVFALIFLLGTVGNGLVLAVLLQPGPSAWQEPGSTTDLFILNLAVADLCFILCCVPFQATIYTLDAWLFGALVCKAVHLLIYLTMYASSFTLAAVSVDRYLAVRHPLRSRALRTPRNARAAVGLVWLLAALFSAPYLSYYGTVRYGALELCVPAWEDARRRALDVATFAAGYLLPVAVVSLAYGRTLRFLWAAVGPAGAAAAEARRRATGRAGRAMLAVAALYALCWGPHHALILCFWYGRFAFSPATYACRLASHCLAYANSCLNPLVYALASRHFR
MC4R antagonist – human MC4R antagonism in cAMP assay; AID 540295; P32245; inhibition, % at 6.5 µM; actives 0.48% (n = 360,000); MC4R-expressing cells, MTII-stimulated cAMP, LANCE TR-FRET;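 active = inhibition above its plate's cutoff, the mean of tested wells on that plate plus 3 SD, cut at about 29% in these data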;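 also: 0% = Melanotan II alone and 100% = Melanotan II plus saturating MCL0020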
Target sequence (P32245 whole entry, looked up): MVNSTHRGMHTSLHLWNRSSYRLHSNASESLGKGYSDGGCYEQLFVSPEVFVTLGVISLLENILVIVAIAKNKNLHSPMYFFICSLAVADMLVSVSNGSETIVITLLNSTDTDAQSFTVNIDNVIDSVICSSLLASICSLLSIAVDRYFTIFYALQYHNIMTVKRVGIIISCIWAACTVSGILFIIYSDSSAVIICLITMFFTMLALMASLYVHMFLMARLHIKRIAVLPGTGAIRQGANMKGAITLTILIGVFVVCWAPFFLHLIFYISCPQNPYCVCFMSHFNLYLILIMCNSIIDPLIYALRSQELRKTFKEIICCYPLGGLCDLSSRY
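system = U2OS cells with stable human MC4R expression | also added = Melanotan II challenge after compound preincubation | dosing = one concentration, 6.5 µM nominal | incubation = compound 30 min, challenge 1 h, detection 1 h | measured by = TR-FRET with Eu-cAMP and labeled anti-cAMP, 671 nm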
MC4R ag barr – agonists of human melanocortin 4 receptor (MC4R) beta-arrestin; P32245; actives 0.98% (n = 360,000); activation, % at 8.9 µM; U2OS MC4R beta-arrestin complementation, luminescence; percent of melanotan II response, DMSO zero;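 active = activation above a per-plate cutoff, the mean activation of sample wells on that plate plus 3 SD, cut at about 8% in these data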
TAG inh – reduces triacylglycerol accumulation in H9c2 cells | Nile Red lipid (TAG) fluorescence; cells loaded with 200 µM oleic acid | inhibition, % at 12.5 µM | actives 0.66% (n = 230,000) | AID 651582;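 active = pattern-corrected inhibition of lipid staining of at least 50% with the nuclear-stain viability signal not falling by more than 50%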;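 also: 0% = DMSO wells and 100% = triacsin C control wells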
Efflux pump inh – blocks antifungal efflux pumps in multiplex yeast assay; S. cerevisiae Candida pump triplex, Nile Red efflux; inhibition, % at 10 µM; actives 0.44% (n = 330,000); AID 485275;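 active = plate passing quality check with inhibition over a set limit, or well fluorescence over plate mean plus 4 SD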;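 also: Nile Red retained in pooled yeast measured as flow cytometry median fluorescence; 0% = buffer negative control and 100% = Enniatin B positive control; higher means more Nile Red kept so more efflux inhibition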
Calb FLC – affects C. albicans growth with fluconazole | growth inhibition, % (test concentration not listed) | C. albicans CaCi-2 + fluconazole, Alamar Blue growth, 48 h | actives 0.57% (n = 300,000);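 active = growth inhibition above about 58% in most replicates, limit read from the data, passing the limit was not always enough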;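 also: all wells also contain fluconazole at 8 µg/ml as a sub-toxic cotreatment; 0% = median of DMSO wells and 100% = median of geldanamycin control wells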
Numbers without * were called inactive; ? = inconclusive; . = no result shown.

SMILES | GalR3 antagonist | MC4R antagonist | MC4R ag barr | TAG inh | Efflux pump inh | Calb FLC
O=C(Cn1nc(C(=O)O)c2ccccc2c1=O)Nc1cccc(Br)c1 | -2 | 2 | 0 | . | 0 | -15
COc1ccc(CNC(=O)COC(=O)CCC2CCCCC2)cc1 | -11 | 5 | 1 | . | 1 | -6
Oc1ccc(Nc2nc(N3CCCC3)c3ccccc3n2)cc1 | -8 | -6 | 0 | 52* | 0 | 3
O=C1NC2(CCCCC2)NN1c1ccccc1 | -3 | 5 | -1 | 3 | 0 | -32
NC(=O)c1ccc(Nc2nnc(-c3ccc(O)cc3)c3ccccc23)cc1 | -1 | -3 | 0 | 18 | 0 | 85*
Oc1ccccc1N=Nc1ccccc1O | -2 | 12 | 1 | . | . | 94*
COc1ccc(C(=O)C(CN2CCCC2)c2ccccc2)cc1 (configuration not stated) | -3 | 0 | 0 | 19 | 0 | 80*
COc1cccc(-c2cnc(C(O)c3c(C)cccc3C)[nH]2)c1 (configuration not stated) | 0 | 0 | 0 | 6 | . | .
CC(=O)N(Cc1ccc(F)cc1)C1=C(NCc2ccccc2)C(=O)c2ccccc2C1=O | . | -5 | -1 | 162 | . | 89*
Cc1ccc(C(C)C)c(OCc2ccc(C(=O)N/N=C/c3ccc(O)cc3O)cc2)c1 | 23* | 5 | 1 | . | 0 | 1
COc1ccccc1-c1cccc([C@@H]2C[C@H]3[C@H](CON3C)CN2S(=O)(=O)c2ccccc2C)c1 | -8 | 7 | 0 | -16 | . | .
CCN(CC)C(=O)C1=C(C)N(Cc2ccc(C(C)(C)C)cc2)C(=O)C(CC(=O)NC(c2ccccc2)c2ccccc2)C1 (configuration not stated) | -9 | 2 | 0 | 35 | . | .
COc1ccc(NC(=O)c2c(N)no[n+]2[O-])cc1 | -2 | 25 | -2 | -4 | 0 | 101*
O=C(NCc1ccccc1)[C@H]1CCCN1C(=O)[C@H]1CCCN1C(=O)N1CCCCC1 | -6 | . | . | . | . | .
CCN1CCS/C1=C\C=C\C1=[N+](CC)CCS1 | 15* | -13 | -1 | 11 | . | 39
CC(=O)Nc1cccc(-c2cc(NC(C)=O)c3ncc(-c4cccc(C(F)(F)F)c4)n3c2)c1 | -5 | 11 | 4 | 11 | . | .
CC1(C(=O)Nc2ccc(Cl)c(Cl)c2)CCN1CCc1ccccc1 (configuration not stated) | -6 | 14 | -2 | -7 | . | .
O=C(O)c1cccc(C(=O)O)c1S(=O)Cc1ccccc1 (configuration not stated) | -8 | . | . | . | . | .
Cc1nc2ccccc2n1CC(O)COc1ccc(Br)cc1 (configuration not stated) | -7 | -1 | 0 | -9 | 0 | 17
CCn1c(O)c(N=NC(=O)c2cccs2)c2ccccc21 | -5 | -8 | -3 | 11 | 0 | 54*
Cc1ccc(C)c(SCC(=O)Nc2cccnc2Cl)c1 | 1 | 11 | -5 | -4 | 0 | 123*
CCCCOc1ccccc1C(=O)NNC(=S)NC(=O)c1ccccc1[N+](=O)[O-] | -7 | 3 | -4 | . | 0 | 103*
CCOc1ccc(NS(=O)(=O)c2cc(OC)ccc2OC)cc1 | -5 | -5 | 2 | . | 0 | -5
S=c1nc(NCCc2ccccc2Cl)c2ccccc2[nH]1 | -8 | -2 | 12* | . | 1 | 10
Brc1ccc(OCCN2CCOCC2)cc1 | -9 | 2 | 0 | . | 0 | 0
SMILES | GalR3 antagonist | MC4R antagonist | MC4R ag barr | TAG inh | Efflux pump inh | Calb FLC
CC(=O)Nc1cc(-c2cccc(C(=O)NCCO)c2)cn2c(-c3cccc(C(F)(F)F)c3)cnc12 | -6 | 5 | 7 | 7 | . | .
O=c1c2cc(Cl)ccc2nc(-c2ccc(Cl)c(Cl)c2)n1O | -2 | 17 | 1 | -5 | 0 | 101*
CC(C)C[C@H](NC(=O)c1nc[nH]c1C(=O)NCC(=O)OC(C)(C)C)C(=O)OCc1ccccc1 | -4 | 19 | 9.4* | 1 | 0 | -10
O=C(N/N=C/c1cccc(O)c1)c1ccc(COc2cccc3cccnc23)cc1 | -3 | -3 | 1 | -7 | 0 | ?
COC(=O)C[C@@H]1OC[C@H](C(C)C)N1S(=O)(=O)c1ccc(C)cc1 | -4 | . | . | . | . | .
COc1ccc(/C=N/Nc2nc(C)c([N+](=O)[O-])c(N(C)c3ccccc3)n2)cc1OC | -1 | 2 | 20* | 14 | 0 | 5
Oc1c(N=Nc2ccccn2)ccc2ccccc12 | -4 | 10 | -6 | 70* | 0 | -3
O=C(Nc1ccc(-n2ccc(C(F)(F)F)n2)cc1)Nc1cccc(Cl)c1 | -9 | 0 | 6 | -21 | 0 | -16
O=C(Nc1cccc(-c2cnc3ccccc3n2)c1)c1cccc(NC(=O)c2ccco2)c1 | -4 | -1 | 35* | 13 | 0 | 57
CC(C)CN(C(=O)COC(=O)c1cccnc1Cl)c1c(N)n(Cc2ccccc2)c(=O)[nH]c1=O | 0 | 4 | -1 | -2 | 0 | 2
O=C(N/N=C(\c1ccccc1)c1ccccn1)c1cccc([N+](=O)[O-])c1 | . | 8 | -5 | 55* | 0 | 113*
CCOc1c(Cl)cc(CNc2ccc(N3CCCC3)cc2)cc1OC | 2 | -19 | -4 | 60* | . | 5
CCCc1nc2ccccc2n1C(C(=O)NC(C)(C)C)C1CC1 (configuration not stated) | -8 | . | . | . | . | .
O=C(Nc1ccc(C2=NCCN2)cc1)c1ccc(C(=O)Nc2ccc(C3=NCCN3)cc2)c(Cl)c1 | 0 | 0 | 1 | . | 0 | 90*
Cc1ccc(NC(=O)C(Cc2ccccc2)NC(=O)OCc2ccccc2)cc1C (configuration not stated) | 2 | 11 | 8.8* | . | 0 | -6
Cc1cccc(C)c1C(O)c1ncc(-c2cccc(F)c2)[nH]1 (configuration not stated) | -4 | 1 | 0 | 1 | . | .
CC(C)Cc1ccc(CN2CCCC(NC(=O)CCN3CCCO3)C2)cc1 (configuration not stated) | 0 | 3 | -3 | 3 | 0 | 88*
COc1ccc(C(=O)c2[nH]c(N)c(C(=O)c3c[nH]c4ccccc34)c2-c2ccc(F)c(OC)c2)cc1 | -1 | . | . | . | . | .
COC(=O)C1=C(C)N(Cc2ccccc2C(F)(F)F)C(=NCc2ccc3c(c2)OCO3)NC1c1cccc(C(F)(F)F)c1 (configuration not stated) | -7 | . | . | . | . | .
CCOc1ccc2nc(-c3ccccc3)[nH]c2c1 | -3 | -15 | 0 | 50* | 0 | 2
